Test results published in ChEMBL document CHEMBL1124959, “Synthesis of peptidyl fluoromethyl ketones and peptidyl alpha-keto esters as inhibitors of porcine pancreatic elastase, human neutrophil elastase, and rat and human neutrophil cathepsin G” (J Med Chem, 1990).
Peptide text beside a SMILES is read from it. * marks the point of attachment. Dansyl = CN(C)c1cccc2c(S(=O)(=O)*)cccc12; MeOSuc = COC(=O)CCC(=O)*; Cbz = O=C(OCc1ccccc1)*; Boc = CC(C)(C)OC(=O)*; CF3 = FC(F)(F)*

Key:
Pancreatic elastase [1] = biological target: T1, Pancreatic elastase (Sus scrofa, UniProt P08419+P00772); experiment: Binding affinity for porcine Elastase; type: protein assay
How it was run: (§1)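 Porcine pancreatic elastase was followed spectrophotometrically at 410 nm, 37 °C, with Suc-Ala-Pro-Ala-p-nitroanilide in pH 8.0 buffer (0.1 M NaCl, 0.01 M HEPES, 0.01 M Tris, 0.1% PEG 6000). Paired runs were done: enzyme added last, or enzyme preincubated with inhibitor before substrate. Only data up to 10% substrate consumption were used. K_i* came from steady-state rates fitted to competitive inhibition.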

Neutrophil elastase [2] = biological target: T2, Neutrophil elastase (Homo sapiens, UniProt P08246); experiment: Binding affinity against human Neutrophil Elastase
T2 sequence (P08246 whole entry): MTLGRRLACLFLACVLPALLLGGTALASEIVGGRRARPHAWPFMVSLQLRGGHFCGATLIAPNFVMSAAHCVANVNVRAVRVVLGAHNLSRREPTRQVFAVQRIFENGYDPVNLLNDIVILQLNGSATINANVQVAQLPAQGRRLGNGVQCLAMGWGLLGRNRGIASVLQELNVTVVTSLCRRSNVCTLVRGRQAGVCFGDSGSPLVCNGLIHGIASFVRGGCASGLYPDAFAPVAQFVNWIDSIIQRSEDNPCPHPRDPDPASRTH
How it was run: (§2)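 Human neutrophil elastase purified from purulent sputum. Activity was read at 410 nm (p-nitroaniline) at 37 °C with MeO-Suc-Ala-Ala-Pro-Val-p-nitroanilide in 0.1 M NaCl, 0.01 M HEPES, 0.01 M Tris, 0.1% PEG 6000, pH 8.0, 1.25% DMSO. Paired assays were run, one adding enzyme last and one preincubating enzyme with inhibitor. Data were limited to ≤10% substrate use. Steady-state K_i* came from the competitive inhibition equation.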

Pancreatic elastase [3] = biological target: T1, Pancreatic elastase; experiment: Binding affinity against porcine pancreatic Elastase; type: protein assay; how it was run: as §1
Cathepsin G = biological target: T3, Cathepsin G (Homo sapiens, UniProt P08311); experiment: Binding affinity against human Cathepsin G
T3 sequence (P08311 whole entry): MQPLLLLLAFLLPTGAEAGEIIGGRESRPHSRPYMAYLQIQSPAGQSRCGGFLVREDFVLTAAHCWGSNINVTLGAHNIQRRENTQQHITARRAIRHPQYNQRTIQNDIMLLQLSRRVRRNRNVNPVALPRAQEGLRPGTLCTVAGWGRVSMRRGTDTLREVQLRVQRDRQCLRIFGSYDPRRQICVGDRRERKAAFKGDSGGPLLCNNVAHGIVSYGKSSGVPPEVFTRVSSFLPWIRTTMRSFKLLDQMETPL
How it was run: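 Cathepsin G came from neutrophil granule extracts of sputum or, for rat, peritoneal lavage, extracted in 1 M NaCl/0.1% Brij 35 acetate buffer, pH 5.5. K_i = [I]/(v0/v1 − 1), using equilibrium velocity when binding was slow.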

Neutrophil elastase [4] = biological target: T2, Neutrophil elastase; experiment: Binding affinity against human Elastase for less active diasteriomer; how it was run: as §2
Neutrophil elastase [5] = biological target: T2, Neutrophil elastase; experiment: Binding affinity against human Elastase for more active diasteriomer
Chymotrypsinogen B = Chymotrypsinogen B (Homo sapiens, UniProt P17538); experiment: Binding affinity against alpha-chymotrypsin
Neutrophil elastase [6] = biological target: T2, Neutrophil elastase; experiment: Binding affinity against human leukocyte Elastase

Sequence of Chymotrypsinogen B (P17538 34-164 limits assumed, other chains not shown): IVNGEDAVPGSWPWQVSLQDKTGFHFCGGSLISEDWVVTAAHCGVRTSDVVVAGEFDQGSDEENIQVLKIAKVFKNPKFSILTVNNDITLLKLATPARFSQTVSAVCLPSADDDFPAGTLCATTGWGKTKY
Sequence of Chymotrypsinogen B (P17538 167-263 limits assumed, other chains not shown): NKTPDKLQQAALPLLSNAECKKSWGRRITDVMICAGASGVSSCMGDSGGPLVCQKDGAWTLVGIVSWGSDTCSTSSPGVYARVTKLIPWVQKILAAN

SMILES | Ki (Pancreatic elastase [1]) [µM] | further results
CCOC(=O)C(=O)[C@H](C)NC(=O)[C@H](C)NC(=O)[C@H](C)NC(=O)[C@H](C)NC(=O)OCc1ccccc1 | 0.14 | –
CC(=O)N1CCC[C@H]1C(=O)N[C@@H](C)C(=O)N1CCC[C@H]1C(=O)N[C@@H](C)C(=O)C(=O)O | – | Ki (Neutrophil elastase [2]): 66 µM; Ki (Pancreatic elastase [3]): 0.69 µM
COC(=O)CCC(=O)NCCCC[C@H](NS(=O)(=O)C12CC3CC(CC(C3)C1)C2)C(=O)N1CCC[C@H]1C(=O)N[C@H](C(=O)C(F)(F)F)C(C)C | 0.015 | –
COC(=O)C(=O)[C@H](C)NC(=O)[C@@H]1CCCN1C(=O)[C@H](C)NC(=O)[C@@H]1CCCN1C(C)=O | 0.029 | –
COC(=O)CCC(=O)N[C@@H](C)C(=O)N[C@@H](C)C(=O)N1CCC[C@H]1C(=O)N[C@@H](Cc1ccccc1)C(=O)C(F)(F)F (MeOSuc-AAPF-CF3) | – | Ki (Chymotrypsinogen B): 0.017 µM
COC(=O)CCC(=O)N[C@H](C(=O)N1CCC[C@H]1C(=O)N[C@@H](Cc1ccccc1)C(=O)C(F)(F)F)C(C)C (MeOSuc-Val-Pro-Phe-CF3) | – | Ki (Cathepsin G): 3 µM
COC(=O)CCC(=O)N[C@@H](C)C(=O)N[C@@H](C)C(=O)N1CCC[C@H]1C(=O)N[C@@H](Cc1ccccc1)C(=O)C(=O)OC | – | Ki (Chymotrypsinogen B): 0.079 µM
CC(C)[C@H](NC(=O)[C@H](CCCCNC(=O)OCc1ccccc1)NC(=O)OCc1ccccc1)C(=O)N1CCC[C@H]1C(=O)N[C@H](C(=O)C(F)(F)F)C(C)C (Cbz-K(Cbz)VPV-CF3) | – | Ki (Neutrophil elastase [6]): < 0.0001 µM
COC(=O)CCC(=O)N[C@H](C(=O)N1CCC[C@H]1C(=O)N[C@@H](Cc1ccccc1)C(=O)C(=O)OC)C(C)C | – | Ki (Cathepsin G): 1.1 µM
CC(=O)N1CCC[C@H]1C(=O)N[C@@H](C)C(=O)N1CCC[C@H]1C(=O)N[C@@H](C)C=O (Ac-PAPA-aldehyde) | – | Ki (Pancreatic elastase [3]): 0.8 µM

The next lines start with results.

Ki (Pancreatic elastase [1]) [µM] | SMILES | further results
9.9 | CCOC(=O)C(F)(F)C(=O)[C@@H](NC(=O)[C@@H]1CCCN1C(=O)[C@H](C)NC(=O)[C@H](C)NC(=O)CCC(=O)OC)C(C)C | –
0.033 | COC(=O)CCC(=O)N[C@@H](C)C(=O)N[C@@H](C)C(=O)N1CCC[C@H]1C(=O)N[C@H](C(=O)C(F)(F)F)C(C)C (MeOSuc-AAPV-CF3) | –
0.088 | CC(C)[C@H](NC(=O)[C@@H]1CCCN1C(=O)[C@H](C)NC(=O)[C@H](C)NS(=O)(=O)c1cccc2c(N(C)C)cccc12)C(=O)C(F)(F)F (Dansyl-AAPV-CF3) | Ki (Cathepsin G): > 600 µM; Ki (Neutrophil elastase [4]): 0.11 µM; Ki (Neutrophil elastase [5]): 0.0063 µM
0.032 | CC(C)[C@H](NC(=O)[C@@H]1CCCN1C(=O)[C@H](C)NC(=O)[C@H](C)NC(=O)OC(C)(C)C)C(=O)C(F)(F)F (Boc-AAPV-CF3) | –
1.8 | CC(C)[C@H](NC(=O)[C@@H]1CCCN1C(=O)[C@H](Cc1ccccc1)NC(=O)OC(C)(C)C)C(=O)C(F)(F)F (Boc-Phe-Pro-Val-CF3) | –
28 | COC(=O)CCC(=O)N[C@H](Cc1ccccc1)C(=O)N1CCC[C@H]1C(=O)N[C@H](C(=O)C(F)(F)F)C(C)C | –
0.24 | CC(=O)N1CCC[C@H]1C(=O)N[C@@H](C)C(=O)N1CCC[C@H]1C(=O)N[C@@H](C)C(=O)C(F)(F)F (Ac-PAPA-CF3) | –
0.15 | CC(=O)N[C@@H](C)C(=O)N[C@@H](C)C(=O)N1CCC[C@H]1C(=O)N[C@@H](C)C(=O)C(F)(F)F (Ac-AAPA-CF3) | Ki (Cathepsin G): > 800 µM
0.68 | COC(=O)CCC(=O)N[C@@H](C)C(=O)N[C@@H](C)C(=O)N1CCC[C@H]1C(=O)N[C@H](C(=O)C(=O)OC)C(C)C | –
